Experimental data: ChEMBL document CHEMBL4627249, “New modification strategy of matrine as Hsp90 inhibitors based on its specific L conformation for cancer treatment” (Bioorg Med Chem, 2020)
The source made the active and inactive calls. The rule behind the calls is not given here.

Legend:
[1] = target: T1, Heat shock protein HSP90 (Homo sapiens) (UniProt P07900+P08238)
[2] = test system: MDA-MB-231; experiment: Antiproliferative activity against human MDA-MB-231 cells assessed as reduction in cell viability after 48 hrs by MTT assay; assay type: functional, cell-based; settings: MDA-MB-231, 48 h
[3] = test system: HepG2; experiment: Antiproliferative activity against human HepG2 cells assessed as reduction in cell viability after 48 hrs by MTT assay; assay type: functional, cell-based; settings: HepG2, 48 h
Summary of the method: (§1)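 HepG2 or HeLa cells in DMEM with 10% FBS and 1% penicillin-streptomycin were preincubated 24 h (37 °C, 5% CO2). They were then exposed for 48 h to 1, 5, 10, 20, 50 and 100 µM, diluted in medium from DMSO stocks. MTT (5 mg/mL, 20 µL) was added for 4 h, formazan dissolved in DMSO, and A490 read. Each concentration was run in triplicate. IC50 is the mean from dose-response curves of at least three independent experiments; cisplatin was the positive control.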

[4] = test system: HeLa; experiment: Antiproliferative activity against human HeLa cells assessed as reduction in cell viability after 48 hrs by MTT assay; assay type: functional, cell-based
Summary of the method: as §1

[5] = test system: HeLa; experiment: Induction of apoptosis in human HeLa cells assessed as late apoptotic cells at 5 uM after 48 hrs by Annexin V/propidium iodide staining based assay (reference value: 1.75 %); assay type: functional
Summary of the method: (§2)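 HeLa cells were seeded at 2 × 10^5 per well in six-well plates and left overnight. They were then treated with 5, 10 or 20 µM for 48 h. Annexin V-FITC/PI staining was done with a commercial kit per its instructions. Early and late apoptotic fractions are given as cumulative percentages relative to untreated control.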

[6] = test system: HeLa; experiment: Cell cycle arrest in human HeLa cells assessed as accumulation of cells at S phase at 10 uM after 48 hrs by RNase/PI-staining based flow cytometric analysis (reference value: 17.24 %); assay type: functional
[7] = test system: HeLa; experiment: Induction of apoptosis in human HeLa cells assessed as decrease in protected caspase 3 protein expression after 48 hrs by Western blot analysis; assay type: functional, cell-based
Summary of the method: (§3)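 HeLa cells were treated 48 h with 12.5, 25 or 50 µM, or with DMSO vehicle. Cells were lysed 30 min in RIPA buffer with protease inhibitor cocktail and spun at 12,000 rpm for 15 min at 4 °C. Proteins were run on 6-15% SDS-PAGE and moved to nitrocellulose. Membranes were blocked in 5% non-fat milk in TBS, probed with primary and secondary antibodies, and imaged by chemiluminescence.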

[8] = test system: HeLa; experiment: Cell cycle arrest in human HeLa cells assessed as accumulation of cells at G0/G1 phase at 5 uM after 48 hrs by RNase/PI-staining based flow cytometric analysis (reference value: 71.07 %); assay type: functional
[9] = test system: HeLa; experiment: Induction of apoptosis in human HeLa cells assessed as viable cells at 20 uM after 48 hrs by Annexin V/propidium iodide staining based assay (reference value: 95.03 %); assay type: functional; settings: read-out: Activity
Summary of the method: as §2

[10] = test system: HeLa; experiment: Induction of apoptosis in human HeLa cells assessed as late apoptotic cells at 10 uM after 48 hrs by Annexin V/propidium iodide staining based assay (reference value: 1.75 %); assay type: functional
Summary of the method: as §2

[11] = test system: HeLa; experiment: Induction of apoptosis in human HeLa cells assessed as viable cells at 5 uM after 48 hrs by Annexin V/propidium iodide staining based assay (reference value: 95.03 %); assay type: functional; settings: read-out: Activity
Summary of the method: as §2

[12] = test system: HeLa; experiment: Induction of apoptosis in human HeLa cells assessed as increase in Bax protein expression after 48 hrs by Western blot analysis; assay type: functional, cell-based
Summary of the method: as §3

[13] = test system: HeLa; experiment: Induction of apoptosis in human HeLa cells assessed as accumulation of […] cells at 5 uM after 48 hrs by Annexin V/propidium iodide staining based assay (reference value: 0 %); assay type: functional
Summary of the method: as §2

[14] = test system: HeLa; experiment: Induction of apoptosis in human HeLa cells assessed as viable cells at 10 uM after 48 hrs by Annexin V/propidium iodide staining based assay (reference value: 95.03 %); assay type: functional; settings: read-out: Activity
Summary of the method: as §2

[15] = test system: HeLa; experiment: Cell cycle arrest in human HeLa cells assessed as accumulation of cells at G2/M phase at 10 uM after 48 hrs by RNase/PI-staining based flow cytometric analysis (reference value: 11.69 %); assay type: functional
[16] = test system: HeLa; experiment: Induction of apoptosis in human HeLa cells assessed as early apoptotic cells at 10 uM after 48 hrs by Annexin V/propidium iodide staining based assay (reference value: 3.22 %); assay type: functional
Summary of the method: as §2

[17] = test system: HeLa; experiment: Induction of apoptosis in human HeLa cells assessed as necrotic cells at 20 uM after 48 hrs by Annexin V/propidium iodide staining based assay (reference value: 0 %); assay type: functional
Summary of the method: as §2

[18] = test system: HeLa; experiment: Cell cycle arrest in human HeLa cells assessed as accumulation of cells at G2/M phase at 5 uM after 48 hrs by RNase/PI-staining based flow cytometric analysis (reference value: 11.69 %); assay type: functional
[19] = test system: HeLa; experiment: Cell cycle arrest in human HeLa cells assessed as accumulation of cells at G2/M phase at 20 uM after 48 hrs by RNase/PI-staining based flow cytometric analysis (reference value: 11.69 %); assay type: functional
[20] = test system: HeLa; experiment: Induction of apoptosis in human HeLa cells assessed as decrease in Bcl-2 protein expression after 48 hrs by Western blot analysis; assay type: functional, cell-based
Summary of the method: as §3

[21] = test system: HeLa; experiment: Induction of apoptosis in human HeLa cells assessed as increase in ratio of Bax to Bcl-2 protein expression 12.5 to 50 uM after 48 hrs by Western blot analysis; assay type: functional, cell-based
Summary of the method: as §3

[22] = test system: HeLa; experiment: Cell cycle arrest in human HeLa cells assessed as accumulation of cells at G0/G1 phase at 10 uM after 48 hrs by RNase/PI-staining based flow cytometric analysis analysis (reference value: 71.07 %); assay type: functional
[23] = target: T1, Heat shock protein HSP90 (Homo sapiens); experiment: Inhibition of Hsp90 in human Hela cells assessed as down regulation of Hsp90 protein expression at 12.5 uM to 50 uM after 48 hrs by Western blot analysis; assay type: cell-based
Summary of the method: as §3

[24] = test system: HeLa; experiment: Cell cycle arrest in human HeLa cells assessed as accumulation of cells at S phase at 5 uM after 48 hrs by RNase/PI-staining based flow cytometric analysis (reference value: 17.24 %); assay type: functional
[25] = test system: HeLa; experiment: Induction of apoptosis in human HeLa cells assessed as early apoptotic cells at 5 uM after 48 hrs by Annexin V/propidium iodide staining based assay (reference value: 3.22 %); assay type: functional
Summary of the method: as §2

[26] = test system: HeLa; experiment: Induction of apoptosis in human HeLa cells assessed as increase in cleaved caspase 3 protein expression after 48 hrs by Western blot analysis; assay type: functional, cell-based
Summary of the method: as §3

[27] = test system: HeLa; experiment: Induction of apoptosis in human HeLa cells assessed as early apoptotic cells at 20 uM after 48 hrs by Annexin V/propidium iodide staining based assay (reference value: 3.22 %); assay type: functional
Summary of the method: as §2

[28] = test system: HeLa; experiment: Cell cycle arrest in human HeLa cells assessed as accumulation of cells at S phase at 20 uM after 48 hrs by RNase/PI-staining based flow cytometric analysis (reference value: 17.24 %); assay type: functional
[29] = test system: HeLa; experiment: Cell cycle arrest in human HeLa cells assessed as accumulation of cells at G0/G1 phase at 20 uM after 48 hrs by RNase/PI-staining based flow cytometric analysis (reference value: 71.07 %); assay type: functional
[30] = test system: HeLa; experiment: Induction of apoptosis in human HeLa cells assessed as late apoptotic cells at 20 uM after 48 hrs by Annexin V/propidium iodide staining based assay (reference value: 1.75 %); assay type: functional
Summary of the method: as §2

[31] = test system: HeLa; experiment: Cell cycle arrest in human HeLa cells assessed as accumulation of cells at S phase after 48 hrs by RNase/PI-staining based flow cytometric analysis; assay type: functional
[32] = test system: HeLa; experiment: Induction of apoptosis in human HeLa cells assessed as necrotic cells at 10 uM after 48 hrs by Annexin V/propidium iodide staining based assay (reference value: 0 %); assay type: functional
Summary of the method: as §2

For `Cc1ccc2nc3c(c(N)c2c1)CC[C@@H]1[C@H]2CCCN4CCC[C@@H](CN31)[C@@H]24`, the ΔTm [1] was -4.27 °C, the IC50 [2] was 16.9 µM and the IC50 [3] was 9.2 µM. It also gave an IC50 [4] of 13.4 µM.

For `c1ccc(Oc2ccc(/N=C3\CCC[C@@H]4[C@H]5CCCN6CCC[C@@H](CN34)[C@@H]56)cc2)cc1`, the ΔTm [1] was -1.3 °C, the IC50 [2] was 55.2 µM and the IC50 [3] was 51.3 µM. It also gave an IC50 [4] of 33.7 µM.

In the case of `Nc1c2c(nc3ccc(C(F)(F)F)cc13)N1C[C@@H]3CCCN4CCC[C@@H]([C@H]34)[C@H]1CC2`, the Activity [5] is reported as 8.79%, the Activity [6] is reported as 26.67% and the Activity [7] is reported as “Dose-dependent effect”. For the same molecule, the Activity [8] was 65.53%, the viability at 20 µM [9] was 38.1% and the Activity [10] was 17.3%. For the same molecule, the viability at 5 µM [11] was 72%, the Activity [12] was “Dose-dependent effect” and the Activity [13] was 8.79%. It also gave a viability at 10 µM [14] of 50.1%, an Activity [15] of 10.86% and an Activity [16] of 28.57%. It also gave an Activity [17] of 2.62%, an Activity [18] of 12.83% and an Activity [19] of 2.93%. The Activity [20] was “Dose-dependent effect”, the Activity [21] was “Active” and the Activity [22] was 62.47%. For the same molecule, the inhibition [23] was “Active”, the Activity [24] was 21.64% and the Activity [25] was 17.51%. The ΔTm [1] was 10.9 °C, the Activity [26] was “Dose-dependent effect” and the Activity [27] was 38.07%. The Activity [28] was 40.12%, the IC50 [2] was 22.1 µM and the Activity [29] was 56.95%. For the same molecule, the IC50 [3] was 16.1 µM, the Activity [30] was 21.17% and the Activity [31] was “Dose-dependent effect”. For the same molecule, the IC50 [4] was 19.6 µM and the Activity [32] was 4.06%.

For `Nc1c2c(nc3ccc(Br)cc13)N1C[C@@H]3CCCN4CCC[C@@H]([C@H]34)[C@H]1CC2`, the ΔTm [1] was -7.58 °C, the IC50 [2] was 9.7 µM and the IC50 [3] was 9.7 µM. It also gave an IC50 [4] of 6.9 µM.

Molecule `c1ccc(/N=C2\CCC[C@@H]3[C@H]4CCCN5CCC[C@@H](CN23)[C@@H]45)cc1` has a ΔTm [1] of -0.57 °C, an IC50 [2] greater than 100 µM and an IC50 [3] greater than 100 µM. The IC50 [4] was greater than 100 µM.

Work on `CCOc1ccc(/N=C2\CCC[C@@H]3[C@H]4CCCN5CCC[C@@H](CN23)[C@@H]45)cc1` yielded a ΔTm [1] of 0 °C, an IC50 [2] greater than 100 µM and an IC50 [3] of 97.5 µM. The IC50 [4] was greater than 100 µM.

For `O=C1CCCC[C@@H]2[C@H]3CCCN4CCC[C@@H](CN12)[C@@H]34`, the IC50 [2] was greater than 100 µM, the IC50 [3] was greater than 100 µM and the IC50 [4] was greater than 100 µM.

`O=C1C[C@@H]2[C@H]3CCCN4CCC[C@@H](CN12)[C@@H]34` gave a ΔTm [1] of 0.44 °C, an IC50 [2] greater than 100 µM and an IC50 [3] greater than 100 µM. The IC50 [4] was greater than 100 µM.

For `Nc1c2c(nc3ccc(Cl)cc13)N1C[C@@H]3CCCN4CCC[C@@H]([C@H]34)[C@H]1CC2`, the ΔTm [1] was -6.58 °C, the IC50 [2] was 14.3 µM and the IC50 [3] was 6.4 µM. It also gave an IC50 [4] of 8.9 µM.

`c1ccc(-c2ccc(/N=C3\CCC[C@@H]4[C@H]5CCCN6CCC[C@@H](CN34)[C@@H]56)cc2)cc1` showed a ΔTm [1] of -4.91 °C, an IC50 [2] of 24.6 µM and an IC50 [3] of 11 µM. The IC50 [4] was 23.7 µM.
